# Reference: ChEMBL document CHEMBL1124605, “Synthesis and anthelmintic activity of a series of pyrazino[2,1-a][2]benzazepine derivatives” (1989)
# Tested on: Taenia crassiceps
# Experiment: 1 Minimum inhibitory concentration to prevent all movement of cysts and evaginated scoleces of in vitro Taenia crassiceps screen after 48 h
# Type: functional
# Procedure, shortened: (§1)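 Taenia crassiceps cysts taken from mice, pepsin-treated (0.05% in HCl, pH 2.0, 5 min, 37 °C) and washed three times in Hank's balanced salt solution. Compound added as a methylcellulose suspension (final 10 μg/mL) in CMRL 1066-based medium with fetal calf serum, glucose, taurocholate, yeast extract, HEPES and antibiotics, at 37 °C. Invaginated and evaginated cysts scored at 24 and 48 h. Actives titrated for MIC.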
row,MIC [µg/mL],Structure (SMILES)
1,< 0.1,"O=C(C1CCCCC1)N1CC(=O)N2CCCc3ccccc3C2C1 (single isomer, unassigned; (-)) [EPSIPRANTEL]"

# Tested on: Taenia crassiceps
# Experiment: Minimum inhibitory concentration to prevent all movement of cysts and evaginated scoleces of in vitro Taenia crassiceps screen after 48 h
# Type: functional
# Procedure, shortened: as §1
row,MIC [µg/mL],Structure (SMILES)
1,> 10,Nc1cccc(C(=O)N2CC(=O)N3CCCc4ccccc4C3C2)c1 (stereo unspecified)
2,> 10,O=C(c1ccc(Cl)cc1)N1CC(=O)N2CCCc3ccccc3C2C1 (stereo unspecified)
3,> 10,O=C(c1cccnc1)N1CC(=O)N2CCCc3ccccc3C2C1 (stereo unspecified)
4,> 10,CN(C)c1ccc(C(=O)N2CC(=O)N3CCCc4ccccc4C3C2)cc1 (stereo unspecified)
5,> 10,CC(C)C(=O)N1CC(=O)N2CCCc3ccccc3C2C1 (stereo unspecified)
6,> 10,Cc1cccc(C(=O)N2CC(=O)N3CCCc4ccccc4C3C2)c1 (stereo unspecified)
7,> 10,Cc1ccccc1C(=O)N1CC(=O)N2CCCc3ccccc3C2C1 (stereo unspecified)
8,> 10,O=C(c1ccc(O)cc1)N1CC(=O)N2CCCc3ccccc3C2C1 (stereo unspecified)
9,> 10,O=C(c1cccc(Cl)c1)N1CC(=O)N2CCCc3ccccc3C2C1 (stereo unspecified)
10,> 10,COc1ccc(C(=O)N2CC(=O)N3CCCc4ccccc4C3C2)cc1 (stereo unspecified)
11,> 10,O=C(c1ccc(F)cc1)N1CC(=O)N2CCCc3ccccc3C2C1 (stereo unspecified)
12,≤ 10,O=C(c1cccc([N+](=O)[O-])c1)N1CC(=O)N2CCCc3ccccc3C2C1 (stereo unspecified)
13,≤ 10,Cc1ccc(C(=O)N2CC(=O)N3CCCc4ccccc4C3C2)cc1 (stereo unspecified)
14,> 10,O=C(c1ccc([N+](=O)[O-])cc1)N1CC(=O)N2CCCc3ccccc3C2C1 (stereo unspecified)
15,> 10,CC(=O)N1CC(=O)N2CCCc3ccccc3C2C1 (stereo unspecified)

# The remaining lines, values behind:
row,Structure (SMILES),MIC [µg/mL]
1,O=C(C1CCCCCC1)N1CC(=O)N2CCCc3ccccc3C2C1 (stereo unspecified),> 10
2,O=C(C1CCC1)N1CC(=O)N2CCCc3ccccc3C2C1 (stereo unspecified),> 10
3,O=C(C1CCOCC1)N1CC(=O)N2CCCc3ccccc3C2C1 (stereo unspecified),> 10
4,O=C(C1CCCCC1)N1CC(=O)N2CCc3ccccc3C2C1 (stereo unspecified) [PRAZIQUANTEL],≤ 0.1
5,CCCCCC(=O)N1CC(=O)N2CCCc3ccccc3C2C1 (stereo unspecified),> 10
6,O=C(C1CCCCC1)N1CC(=O)N2CCSc3ccccc3C2C1 (stereo unspecified),> 10
7,O=C(C1CCCCC1)N1CC(=O)N2CCCc3ccccc3C2C1 (stereo unspecified) [EPSIPRANTEL],≤ 0.1
8,COc1cc2c(cc1OC)C1CN(C(=O)C3CCCCC3)CC(=O)N1CCC2 (stereo unspecified),> 10
9,Cl.O=C(C1CCCCC1)N1CCN2CCCc3ccccc3C2C1 (stereo unspecified),> 10
10,O=C(C1CCCCC1)N1CC(=S)N2CCCc3ccccc3C2C1 (stereo unspecified),> 10
